ChEMBL document CHEMBL4513216, “Probing the Open Global Health Chemical Diversity Library for Multistage-Active Starting Points for Next-Generation Antimalarials” (ACS Infect Dis, 2020)

Test: Toxicity liver stage against HepG2, at 10uM
Format: cell-based
Set-up: test concentration 10 uM, cell line HepG2-A16-CD81EGFP
Details: human, HepG2-A16-CD81EGFP cells; read-out: INHIBITION
How it was run: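 Uninfected HepG2-A16-CD81EGFP cells, 3 × 10^3 per well, 1536-well, plated on prespotted compound at 10 μM final, parasite-free screening media added to match infected plates; puromycin 10 μM positive, DMSO 0.5% negative; run in parallel with 48 h PbLuc assay at 37 °C, 5% CO2; viability by CellTiter-Glo luminescence, normalized to controls.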

Compound	cytotoxicity at 10 µM
CN1CCCN(CC(CC(=O)Nc2ccc(Cl)cc2)C(=O)O)CC1 (configuration not stated)	-5.4%
Cc1ccc(CN2CCc3c(C(=O)N(C)C)n[nH]c3C2)o1	2.14%
CC(C)CC(=O)N1CCC2(CC1)NC(=O)[C@H]1CN(C(=O)N(C)C)C[C@H]12	-1.74%
CN(C)CCNC(=O)c1ccc2ccc(N(C)CC3CC3)n2c1	-2.69%
CCOCc1ncn2c1CN(S(=O)(=O)c1ccc(F)cc1)CC2	1.29%
COc1cccc(C2SCC(=O)Nc3ccsc32)c1OC (configuration not stated)	0.661%
CCOc1cc2c(cc1C(=O)O)CCC2	-18.6%
COc1ccccc1C1CC(=O)Nc2nc(N3CCCCC3)sc21 (configuration not stated)	11.5%
O=C1CSC(c2ccc(O)c(Cl)c2)c2c(n(C3CCOCC3)[nH]c2=O)N1 (configuration not stated)	-3.08%
CCS(=O)(=O)N1CC[C@]2(C[C@@H](OCC3CC3)CO2)C1	-15.6%
CCC1=N[C@@]2(CC[C@@H]3CN(S(=O)(=O)CC(C)C)C[C@@H]32)C(=O)N1C	5.24%
Cn1nnc2c1C(COCC1CC1)CN(C(=O)Cc1ccsc1)C2 (configuration not stated)	-0.11%
Cc1c2ncn(CC(=O)c3ccccc3)c(=O)c2nn1C	-8.58%
O=C(NC1=NCCCN1c1ccc(Cl)cc1)c1cccc(Cl)c1	-17.5%
CN(C)C(=O)c1cccc(C2CNCCN2C)c1 (configuration not stated)	-3.15%
Cc1cnc(-c2nc(C3CCCN(Cc4cccs4)C3)no2)cn1 (configuration not stated)	1.33%
CCn1c(C)nc2cc(NC(=O)CC3CCN(S(C)(=O)=O)CC3)ccc21	4.39%
O=C(NCCNC(=O)C1CCN(c2ncccn2)CC1)c1ccoc1	-9.99%
CC1CCN(S(=O)(=O)NC(C)Cc2ccco2)CC1 (configuration not stated)	3.53%
Cn1cc(C(NCc2ccc(F)cc2)c2cccc(F)c2)cn1 (configuration not stated)	0.137%
CC(=O)N1CCCN(CCCc2ccccc2)CC1	-9.28%
CCc1ncc2c(n1)CN(CC(=O)NC1CCCCNC1=O)CC2 (configuration not stated)	6.61%
O=S(=O)(NCc1ccnc(-n2ccnc2)c1)c1cncc(Cl)c1	3.46%

Compound	cytotoxicity at 10 µM
CCN(Cc1cnc(C)cn1)C1CCN(c2ccccc2)C1=O (configuration not stated)	4.81%
CC(CNS(N)(=O)=O)Oc1cccc(Cl)c1 (configuration not stated)	2.24%
Cc1noc(C)c1CN1CCC(NC(=O)OC(C)(C)C)CC1	6.27%
COCCCNC(=O)c1c[nH]c2ccc(OC)cc12	-4.76%
OCCCN1CCCC1c1nc(Cc2ccc(F)cc2)no1 (configuration not stated)	-4.58%
Cc1nc2cc(=O)[nH]n2c(C)c1CC(=O)Nc1cnn(C)c1	4.58%
CCn1nc(C)c(CNC(=O)NCC(C)(O)c2ccsc2)c1C (configuration not stated)	7.59%
O=C1OCCN1CCN1CCCN(Cc2ccccc2F)CC1	-7.11%
CCCC(C)Sc1nnnn1C1CCOCC1 (configuration not stated)	2.3%
Cc1ccc(N2CCCC(NCCCS(C)(=O)=O)C2)nn1 (configuration not stated)	0.833%
CCc1nc(CN2CCCC(N(C)Cc3nc(C)c(C)o3)C2)no1 (configuration not stated)	-16.5%
N#Cc1ccc(CN2C(=O)c3ccccc3CS2(=O)=O)c(F)c1	-0.639%
Cc1c(C(=O)NC(C)C)nnn1-c1cccc(C(F)(F)F)c1	-1.54%
Cc1cc(C)n(CC2CCCN2C(=O)c2ccc3c(c2)OCCO3)n1 (configuration not stated)	5.43%
Cc1nn(C(C)C)c(C)c1S(=O)(=O)Nc1cccc(C(=O)O)c1	9.53%
Nc1nccnc1C(=O)N1CC(OCc2cccc3ccccc23)C1	7.39%
CCC(C)(C)C(=O)NCCCOC1CCOC1 (configuration not stated)	-6.21%
COCCN(C)c1ccc(NCc2cccnc2)nc1	-9.9%
CCOc1ccc(C(F)(F)F)cc1NC(=O)N1CCNC(=O)C1	-1.11%
COc1ccc(-c2ccc(C(=O)O)c(F)c2)c(F)c1	-0.378%
CCc1ccc(C(COC)NC(=O)c2ccc(O)nc2)o1 (configuration not stated)	3.06%
O=C(CC1=CCCCC1)Nc1ccc(CN2C(=O)CCC2=O)cc1	0.719%
COc1ccnc(N(C)Cc2ccccc2OC(F)(F)F)n1	6.15%

Compound	cytotoxicity at 10 µM
Cc1noc(C)c1CC(=O)OCc1nc(N)c2ccccc2n1	6.83%
Cn1cnnc1-c1cncc(NCc2cccc3c2OCO3)c1	9.15%
O=C(C(c1ccccc1)N1CCc2cncnc2C1)N1CCCCC1 (configuration not stated)	1.26%
COCCC(=O)N1CCN(CC2CC2)c2ccccc21	-4.5%
CCCS(=O)(=O)NC(=O)c1ccc(CC)o1	-8.37%
NC(=O)NC(CC(=O)N1CCc2sccc2C1)c1cccc(Br)c1 (configuration not stated)	3.43%
CC(Cc1ccco1)NC(=O)CSc1nnc[nH]1 (configuration not stated)	13%
COCC1CN(C(=O)Nc2cc(-n3cccc3)ccc2F)CCO1 (configuration not stated)	3.61%
Cc1oc(C(=O)O)cc1S(=O)(=O)Nc1cccc(-n2nccc2C)c1	4.46%
COC(=O)C1CCN(c2cncc(-n3nc(C)cc3C)n2)CC1	-9.44%
COc1cc(C)nc(N2CCN(C(=O)CCc3cscn3)CC2)n1	-10.2%
CCOC(C)c1nc(CN2CCNCC2)cs1 (configuration not stated)	-13.3%
O=C(Nc1nncs1)NC1CCOc2ccccc21 (configuration not stated)	-10.4%
Cn1nnc2c1C(COCC1CC1)CN(C(=O)CC1=CCCCC1)C2 (configuration not stated)	-99.3%
Cn1nc(C#N)c2c1CN(C(=O)c1c[nH]cn1)CCC2	-122%
CCN(Cc1nccs1)Cc1cc(Cl)ccc1OC	-1.06%
CCCn1nc(C)c2c1NC(=O)CC2c1ccc(CN2CCCC2)s1 (configuration not stated)	0.355%
c1ccc(CCCN2CCN(CCn3cncn3)CC2)cc1	-11.3%
COc1cccc(CNC(=O)N2CCN3CCNC(=O)C3C2)c1 (configuration not stated)	2.62%
COc1ccc([C@@H](C)n2ccnc2-c2cc3n(n2)CCCNC3)cc1	-8.48%
CN(CCc1ccccn1)C(=O)CCC1CCCN(S(C)(=O)=O)C1 (configuration not stated)	4.77%
CS(=O)(=O)NCC1CCN(Cc2cc3ccccc3[nH]c2=O)C1 (configuration not stated)	-6.92%
COc1ccc(C(CC(=O)NCc2n[nH]c(N)n2)c2ccccc2)cc1 (configuration not stated)	7.66%

Compound	cytotoxicity at 10 µM
CC(=O)N[C@@H]1C[C@H](Cc2ccccc2)O[C@H](c2ccc(C(=O)O)cc2)C1	2.76%
CC(=O)N1CCCC(C(=O)N2Cc3nc(C)n(C)c(=O)c3C2)C1 (configuration not stated)	-3.65%
COc1cccc(O)c1CN1CCCC(Nc2cccc(F)c2)C1 (configuration not stated)	-4.47%
O=C(CCN1CCOC(C(F)(F)F)C1)NCc1cccc(Cl)c1 (configuration not stated)	2.04%
Cn1ncc2c(NCC3CCS(=O)(=O)C3)nc(-c3ccncc3)nc21 (configuration not stated)	-3.91%
COCCN(Cc1ccccn1)Cc1sccc1C	-3.6%
Cc1cccc(C(C(=O)NCc2nc(-c3cccnc3)no2)N(C)C)c1 (configuration not stated)	6.45%
Cn1ccc(C2CCCCN2C(=O)c2cccc(Cn3cccn3)c2)n1 (configuration not stated)	8.04%
CCn1cc(CN2CCC(c3nnc(CN(C)C)n3CC)CC2)cn1	-22.3%
CN1CCCN(C(=O)c2ccc3c(c2)nc(N2CCOCC2)n3C)CC1	-11.9%
CCNC(=O)[C@@H]1C[C@H](NC(=O)c2cncnc2C)CN1CCCSC	-11.7%
COc1cccc(OCC2CCCN(C3CCN(C(C)=O)CC3)C2)c1 (configuration not stated)	-18.3%
CS(=O)(=O)CCC(=O)N1CCC2(CCCN(C3CCOCC3)C2=O)C1 (configuration not stated)	-7.64%
O=C(c1ccc(C2CCCO2)s1)N1CCS(=O)(=O)CC1 (configuration not stated)	-14.8%
Cn1ccnc1CN1CCN(Cc2ccc(C#N)cc2F)CC1	-13.2%
COc1c(CNC2CCCOc3ccccc32)c(C(C)C)nn1C (configuration not stated)	-3.48%
O=C(c1nn(-c2ccccc2F)cc1O)N1CCCCC1	3.36%
NC(=O)NCCC(=O)NCc1nn(-c2ccccc2)c2c1CCC2	-9.83%
Cc1cnn(CCNCc2csc(-c3ccc(C)o3)n2)c1	-1.64%
COC(=O)CN1CCC(C(=O)c2cc(F)ccc2F)CC1	-6.52%
CCc1nc(C2CCCN2CC(=O)N2CCCc3ccccc32)no1 (configuration not stated)	-25.2%
CCOc1ccccc1OC1CCN(C(=O)c2csnn2)CC1	-5.5%
O=C(Cc1ccc2c(c1)CCO2)N1CCN(c2ccncc2)CC1	-4.8%

Compound	cytotoxicity at 10 µM
CN(Cc1ccsc1)C(=O)Nc1ccc(N2CCCC2)nc1	-10.5%
COc1ccc(CC(=O)N2CCCC(n3nc(C)cc3C)C2)cc1 (configuration not stated)	0.471%
Cc1cc(C(=O)NCc2ccc(N3CCCC(C(N)=O)C3)cc2)on1 (configuration not stated)	-9.56%
Cc1nn(C)c(N(C)C)c1CNCc1ccccc1CO	-8.84%
Cc1nc(C2CCCN(C(=O)c3cccc4c3OCCO4)C2)no1 (configuration not stated)	-8.93%
O=C(CCN1CCCN(c2nccs2)CC1)Nc1ccccc1	10.5%
Cc1cc(NC(=O)N(CC2CCOC2)C2CC2)no1 (configuration not stated)	-0.457%
Cc1ccc(NC2CCN(C(=O)Cc3csc(C)n3)CC2)nn1	-6.51%
NS(=O)(=O)Cc1ccc(CNC(=O)NCC2CCOC2)cc1 (configuration not stated)	1.18%
Cc1ccccc1OC1CCN(CC(=O)Nc2ccn(C)n2)CC1	-3.34%
Fc1ccc(CN2CCO[C@H]3[C@H](OCCN4CCCC4)CC[C@@H]32)cc1	2.17%
CCN(C)c1ncnc2c1CCN(C(=O)c1ccsc1)CC2	-0.408%
COc1c(CNCCNC(=O)c2ccccc2)c(C)nn1C	-4.74%
Cc1ccc(CN2CCCC3(CCCCN3S(C)(=O)=O)C2)s1 (configuration not stated)	-115%
Cc1cccc(NC(=O)N2CCCn3cnc(CN4CCCC4)c3C2)c1	-12.2%
Cn1cc(C(=O)N[C@@H]2CN(Cc3cccs3)[C@@H]3CCCO[C@@H]32)cn1	-13.4%
COCCN1C(=O)[C@]2(CC[C@@H]3CN(Cc4ccccc4F)C[C@@H]32)N=C1C	-0.0957%
CC1=N[C@@]2(CC[C@@H]3CN(Cc4cccc(Cl)c4)C[C@@H]32)C(=O)N1CC1CC1	0.758%
CSc1ncccc1C(=O)N1C[C@@H]2CC[C@H]1CN(c1ncccn1)C2	-4.03%
CCN1CCc2c(sc3c2C(=O)NC(C=Cc2ccccc2)N3)C1 (configuration not stated)	4.73%
